Data from ChEMBL document CHEMBL1126798, “Keto/enol epoxy steroids: a new structural class of HIV-1 Tat inhibitors” (J Med Chem, 1993).

Key:
Protein Tat = target: T1, Protein Tat (Human immunodeficiency virus type 1 group M subtype B (isolate PCV12)(HIV-1), UniProt P04326); experiment: Inhibition of HIV-1 nuclear regulatory protein Tat; set-up: species or system Human immunodeficiency virus type 1 (CLONE 12)
T1 sequence (P04326 whole entry): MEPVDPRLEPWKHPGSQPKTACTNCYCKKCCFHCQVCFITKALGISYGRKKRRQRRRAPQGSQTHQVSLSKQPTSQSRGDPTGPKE
Outline: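 SW480 cells co-transfected with an HIV-1 LTR-driven CAT reporter plasmid and an SV40 promoter-driven Tat plasmid. Cells incubated with dose-ranged compound for 48 h. Tat-induced expression read out as CAT enzyme activity. IC50 and 95% confidence intervals taken from percent-inhibition dose-response curves over 3-5 runs. Counter-screen used an SV40 promoter-driven CAT plasmid (Tat-independent).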

[1] = Therapeutic index against HIV-1 whole cell assay was determined, expressed as the ratio of IC50s of cell cytotoxicity to that of HIV replication; conditions: human immunodeficiency virus 1, HIV-1 whole cell assay; read-out: Therapeutic index
Outline: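 Cytotoxicity: uninfected H9 cells incubated 5 days with the same compound concentrations as the antiviral assay, viable cells counted by trypan blue exclusion. Ratio taken of the cytotoxic IC50 to the IC50 for HIV IIIB replication (p24 ELISA, 5 days, medium and compound renewed day 3).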

H9 = experiment: Inhibition of HIV-1 replication in H9 cells infected with three different concentrations of HIV IIIB strain; format: functional, cell-based; conditions: Homo sapiens
Outline: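 H9 cells infected at three HIV IIIB inoculum levels, then exposed to 3-5 compound concentrations for 5 days. Fresh media and compound replaced on day 3. p24 antigen in culture media measured by ELISA on the final day, mean OD with n = 4 per dose. IC50 found for at least two viral doses, over 3-5 individual assays.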

C[C@]12CCC3C(CC[C@]45OC4C(O)=C(C(N)=O)C[C@]35C)C1CC[C@@H]2O (stereo not given in full)
IC50 (Protein Tat): 14300 nM | selectivity ratio [1]: 6.5 | IC50 (H9): 1200 nM

C[C@]12CC[C@H]3[C@@H](CC[C@]45OC4C(=O)C(S(C)(=O)=O)C[C@]35C)[C@@H]1CC[C@@H]2O (stereo not given in full)
IC50 (Protein Tat): 8400 nM | selectivity ratio [1]: 3.9 | IC50 (H9): 1400 nM

O=C1CN=C(c2ccc[nH]2)c2cc(Cl)ccc2N1
IC50 (Protein Tat): 4000 nM | selectivity ratio [1]: 5.9 | IC50 (H9): 600 nM

CC(=O)O[C@H]1CCC2C3CC[C@]45O[C@H]4C(O)=C(C(N)=O)C[C@]5(C)C3CC[C@@]21C (stereo not given in full)
IC50 (Protein Tat): 2600 nM | selectivity ratio [1]: 1.6 | IC50 (H9): 2400 nM

CC(=O)O[C@H]1CC[C@H]2[C@@H]3CC[C@]45OC4C(=O)C(S(C)(=O)=O)C[C@]5(C)[C@H]3CC[C@]12C (stereo not given in full)
IC50 (Protein Tat): 2600 nM | selectivity ratio [1]: 4.3 | IC50 (H9): 300 nM
